Tests used:
[1] = target: GABA-A receptor; anion channel; experiment: Displacement of [3H]gamma-amino butyric acid from Gamma-aminobutyric acid (GABA-A) receptor of rat brain
[2] = target: GABA-A receptor; anion channel; experiment: Displacement of [3H]gamma-amino butyric acid from Gamma-aminobutyric acid (GABA-A) receptor of human cerebellar cortex preparation
Mus musculus [3] = species: Mus musculus; experiment: Effective dose which decreases the 50% of the lethality induced by bicuculline in mice; format: functional
Outline: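 Mice given ip serial doses 30 min before iv bicuculline at 0.9 mg/kg, 10 animals per drug per dose per experiment. ED50, the dose protecting half the mice from lethality, derived by log-probit plot.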

Mus musculus [4] = species: Mus musculus; experiment: Effective dose which decreases the 50% of the convulsions induced by bicuculline in mice; format: functional
Mus musculus [5] = experiment: Lethal dose which causes death in 50% of the mice within 48 hr of ip administration; format: functional
Outline: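 Male albino CD1 mice (18–22 g) dosed intraperitoneally, then returned to home cages, 10 per cage. Deaths per dose were counted at 48 h. LD50 was estimated on log-probit paper.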

CCCC(CCC)C(=O)[O-].[Na+] [VALPROATE SODIUM]
Ki [1]: > 100000 nM | Ki [2]: > 100000 nM | ED50 (Mus musculus [3]): 130 mg/kg | ED50 (Mus musculus [4]): 33 mg/kg | LD50 (Mus musculus [5]): 1000 mg/kg

O=C([O-])CCC/N=C(\c1ccc(Cl)cc1)c1cc(F)ccc1O.[Na+]
Ki [1]: 590 nM | Ki [2]: 680 nM | ED50 (Mus musculus [3]): 70 mg/kg | ED50 (Mus musculus [4]): 15 mg/kg | LD50 (Mus musculus [5]): 420 mg/kg

NC(=O)CCC/N=C(\c1ccc(Cl)cc1)c1cc(F)ccc1O [PROGABIDE]
Ki [1]: 14000 nM | Ki [2]: 40000 nM | ED50 (Mus musculus [3]): 65 mg/kg | ED50 (Mus musculus [4]): 20 mg/kg | LD50 (Mus musculus [5]): 900 mg/kg

O=C1NC(=O)C(c2ccccc2)(c2ccccc2)N1 [PHENYTOIN]
Ki [1]: > 100000 nM | ED50 (Mus musculus [3]): 50 mg/kg | LD50 (Mus musculus [5]): 250 mg/kg

NCc1cc(=O)[nH]o1 [MUSCIMOL]
Ki [1]: 4 nM | Ki [2]: 11 nM | ED50 (Mus musculus [3]): > 2 mg/kg | ED50 (Mus musculus [4]): 0.25 mg/kg | LD50 (Mus musculus [5]): 17 mg/kg
